Measured values from ChEMBL document CHEMBL3271955, “Design, synthesis, and correlation analysis of 7-substituted 4-hydroxyquinoline-3-carboxylic acids as inhibitors of cellular respiration” (J Med Chem, 1977).

Columns and labels:
[1] = molecular target: T1, Malate dehydrogenase, mitochondrial (Homo sapiens, UniProt P40926); assay: Inhibition of malate dehydrogenase (unknown origin) by spectrophotometry; conditions: read-out: I50
T1 sequence (P40926 whole entry): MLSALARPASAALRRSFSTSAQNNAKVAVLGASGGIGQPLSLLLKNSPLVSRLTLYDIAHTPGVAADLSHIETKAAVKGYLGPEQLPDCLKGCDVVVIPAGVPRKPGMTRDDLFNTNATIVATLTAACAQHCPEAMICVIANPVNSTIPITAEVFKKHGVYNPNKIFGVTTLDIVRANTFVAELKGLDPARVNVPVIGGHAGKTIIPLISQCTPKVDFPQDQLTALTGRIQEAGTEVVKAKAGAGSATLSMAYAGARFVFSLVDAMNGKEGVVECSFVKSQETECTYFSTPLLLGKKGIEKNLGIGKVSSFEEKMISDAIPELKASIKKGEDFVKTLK
Procedure, shortened: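 Malate dehydrogenase of unstated source diluted in pH 7.4 Tris to give 0.01-0.02 OD/min at 340 nm. Cuvette holds L-malate (2 mM stock), NAD+ (0.80 mM stock) and 0.05 M Tris pH 8.4, with inhibitor in Me2SO, at 25 °C. Reaction started with enzyme; NADH formation read at 340 nm. Four inhibitor levels in triplicate; I50 from least-squares dose-response line.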

Ehrlich = assay: Inhibition of respiration in mouse Ehrlich ascites cells after 30 mins incubation at 37 degC by whole cell model; format: functional, cell-based; conditions: 0.5 h, read-out: I50
Procedure, shortened: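 Ehrlich ascites cells passaged weekly in Swiss white mice; fluid from 7-10 day tumors, saline-washed, held on ice at ~0.30 g/mL. Cells incubated in glucose-free phosphate Ringer with DMSO vehicle or DMSO plus inhibitor, 30 min at 37 °C. O2 uptake read by oxygen electrode. At least four concentrations in triplicate; I50 by least squares of % inhibition vs concentration.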

[2] = Lipophilicity, log P of the compound; format: physicochemical; conditions: octanol/water

With O=C(O)c1cnc2cc(S(=O)(=O)O)ccc2c1O the IC50 [1] was 2140 µM and the IC50 (Ehrlich) was 1300 µM.
Molecule O=C(O)c1cnc2cc(O)ccc2c1O has an IC50 [1] of 490 µM and an IC50 (Ehrlich) of 910 µM.
CN(C)c1ccc2c(O)c(C(=O)O)cnc2c1 gave an IC50 [1] of 480 µM and an IC50 (Ehrlich) of 470 µM.
Molecule O=C(O)c1ccc2c(O)c(C(=O)O)cnc2c1 has an IC50 [1] of 1070 µM and an IC50 (Ehrlich) of 5770 µM.
Work on O=C(O)c1cnc2cc([N+](=O)[O-])ccc2c1O yielded an IC50 [1] of 1890 µM and an IC50 (Ehrlich) of 580 µM.
Work on NS(=O)(=O)c1ccc2c(O)c(C(=O)O)cnc2c1 yielded an IC50 [1] of 950 µM and an IC50 (Ehrlich) of 3400 µM.
Work on CC(=O)c1ccc2c(O)c(C(=O)O)cnc2c1 yielded an IC50 [1] of 910 µM and an IC50 (Ehrlich) of 790 µM.
O=C(O)c1cnc2cc(OCc3ccc(Cl)c(Cl)c3)ccc2c1O gave an IC50 [1] of 5 µM and an IC50 (Ehrlich) of 15 µM.
Work on O=C(O)c1cnc2cc(OCc3ccccc3)ccc2c1O yielded an IC50 [1] of 32 µM and an IC50 (Ehrlich) of 38 µM.
Work on O=C(O)c1cnc2ccccc2c1O yielded an IC50 (Ehrlich) of 1060 µM and a logP [2] of 0.23.
Work on NC(=O)c1ccc2c(O)c(C(=O)O)cnc2c1 yielded an IC50 [1] of 740 µM and an IC50 (Ehrlich) of 5820 µM.
With CS(=O)(=O)c1ccc2c(O)c(C(=O)O)cnc2c1 the IC50 [1] was 660 µM and the IC50 (Ehrlich) was 1790 µM.
With O=C(O)c1cnc2cc(Cl)ccc2c1O the IC50 [1] was 3620 µM and the IC50 (Ehrlich) was 140 µM.
With O=C(O)c1cnc2cc(F)ccc2c1O the IC50 [1] was 10600 µM and the IC50 (Ehrlich) was 500 µM.
Work on COc1ccc2c(O)c(C(=O)O)cnc2c1 yielded an IC50 (Ehrlich) of 520 µM.
